This passage reports inhibition, IC50 and Activity results from ChEMBL document CHEMBL3112548, “Synthesis and biological evaluation of novel tetrahydro-β-carboline derivatives as antitumor growth and metastasis agents through inhibiting the transforming growth factor-β signaling pathway” (J Med Chem, 2014).

Data set [1] is described as follows: Antiproliferative activity against human PC9 cells at 10 uM after 48 hrs by SRB assay. Type of data set: functional. To be noted: PC-9, 48 h. The essentials:
(§1)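 SRB assay: 1 × 10^4 cells per well in 96-well plates exposed to compound 48 h; fixed with 10% TCA, stained 30 min at room temperature, washed with 1% acetic acid, dye dissolved in 10 mM Tris base, OD 510 nm. Percent inhibition = decrease in absorbance relative to DMSO control wells.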
On the technique in general: In SRB staining, fixed cells bind dye roughly in proportion to their protein.

Data set [2] addresses TGF-beta receptor type-1 (Homo sapiens) (UniProt P36897). Kind of data set: Inhibition of TGFbetaR1-mediated smad phosphorylation in human HaCaT cells at 1 uM measured within 24 hrs by dual-luciferase reporter gene assay. In general terms: Reporter assays use an easily measured gene product as a stand-in for the process of interest.
A short description of data set [3]: Antimigratory activity against human H1299 cells assessed as inhibition of cell migration after 12 to 24 hrs by transwell migration assay. Type of data set: functional, cell-based. The following applies: NCI-H1299. The essentials: (§2)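 Transwell chambers, 8 μm pore filters; 5 × 10^5 cells in DMEM in top chamber with compound, 10% FBS medium below, 37 °C, 5% CO2; after 12−24 h non-migrated cells swabbed off, migrated cells fixed, stained with 0.2% crystal violet in PBS and counted in five random 10× fields per membrane. Means ± SD.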

Data set [4] has as its system Mus musculus. Kind of data set: Toxicity in nude mouse xenografted with human A549 cells assessed as body weight change at 20 mg/kg, ip qd for 60 days measured up to 60 days. Type of data set: organism-based. Also noted: dose 20 mg/kg, route intraperitoneal. To be noted: in vivo, 1440 h. Put shortly: (§3)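 Nude mice (5 weeks old, acclimated 1 week) given 5 × 10^5 A549 cells in PBS subcutaneously; at ~10 mm tumor diameter, 15 mice size-matched into three groups (n = 5): DMSO vehicle, 5.0 mg/kg or 20 mg/kg ip in 50 μL DMSO daily for 60 days. Body weight and tumor dimensions measured daily; volume = 0.52 × AB².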
(Xenograft models place foreign cells or tissue in a host animal.)

In data set [5] the test system is A549. As to the kind of experiment: Antitumor activity against human A549 cells xenografted in nude mouse assessed as suppression of tumor volume at 20 mg/kg, ip qd for 60 days measured up to 60 days. Also noted: dose 20 mg/kg. Type of data set: functional, organism-based. The essentials:
as §3

Data set [6] concerns A549. As to the kind of experiment: Antiproliferative activity against human A549 cells after 48 hrs by SRB assay. To be noted: A549, 48 h. Type of data set: functional, cell-based. Put shortly: as §1
Data set [7] can be described thus: Antiproliferative activity against human H1299 cells after 48 hrs by SRB assay. To be noted: NCI-H1299, 48 h. Type of data set: functional, cell-based. The essentials:
as §1

A short description of data set [8]: Antiproliferative activity against human PC9 cells after 48 hrs by SRB assay. The format is functional, cell-based. The following applies: PC-9, 48 h. Put shortly: as §1
The test system of data set [9] is A549. As to the kind of experiment: Antitumor activity against human A549 cells xenografted in nude mouse assessed as suppression of tumor volume at 5 mg/kg, ip qd for 60 days measured up to 60 days. Type of data set: functional, organism-based. Also noted: dose 5 mg/kg. Put shortly: as §3
For data set [10], the system named is A549. Kind of data set: Antimigratory activity against human A549 cells assessed as inhibition of cell migration after 12 to 24 hrs by transwell migration assay. The format is functional, cell-based. Put shortly: as §2
The test system of data set [11] is A549. Kind of data set: Antiproliferative activity against human A549 cells assessed as cell viability at 1 uM after 12 hrs by SRB assay. The format is functional, cell-based.
Data set [12] relates to NCI-H1299. Kind of data set: Antiproliferative activity against human H1299 cells assessed as cell viability at 1 uM after 12 hrs by SRB assay. The format is functional, cell-based.
Data set [13] deals with A549. As to the kind of experiment: Antimigratory activity against human A549 cells assessed as decrease in cell migration after 12 hrs by wound healing assay. The following applies: A549, 12 h.
Data set [14] is described as follows: Antimigratory activity against human H1299 cells assessed as decrease in cell migration after 12 hrs by wound healing assay. To be noted: NCI-H1299, 12 h.
For data set [15], the system named is NCI-H1299. As to the kind of experiment: Antimigratory activity against human H1299 cells assessed as reduction in distance at 1 uM after 24 hrs by time-lapse video microscopy. The format is functional, cell-based. The essentials:
(§4)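 H1299 cells (5 × 10^4) in 30 mm dishes pretreated with or without compound for 24 h, then tracked by time-lapse microscopy, one frame per 10 min over 10 h; eight random cells per condition; migration distance and speed taken from track plots. Means ± SD, Student's t test.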

The subject of data set [16] is NCI-H1299. As to the kind of experiment: Antimigratory activity against human H1299 cells assessed as reduction of cell velocity at 1 uM after 24 hrs by time-lapse video microscopy. The format is functional, cell-based. The essentials:
as §4

Data set [17] concerns 4T1. Kind of data set: Antitumor activity against mouse 4T1 cells expressing luciferase allograted in ip dosed Balb/c mouse assessed as suppression of tumor volume compound administered for 20 days measured after 20 days. The format is functional, organism-based. Put shortly:
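Female Balb/c mice (6 weeks old) given 5 × 10^4 4T1-luciferase cells into mammary fat pad; after 7 days (~5 mm tumors) 24 mice randomized into DMSO vehicle, 1.0 or 5.0 mg/kg/day ip groups; after 20 days tumor burden quantified as bioluminescence by in vivo imaging. Body weight measured daily. Mean ± SD.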

In data set [18] the test system is Mus musculus. Kind of data set: Toxicity in nude mouse xenografted with human A549 cells assessed as body weight change at 5 mg/kg, ip qd for 60 days measured up to 60 days. The following applies: in vivo, 1440 h. On the set-up: dose 5 mg/kg, route intraperitoneal. Type of data set: organism-based. The essentials:
as §3

Calls of active or inactive are those of the source. The rule behind the calls is not given here.

Sequence of TGF-beta receptor type-1 (Homo sapiens) (P36897 whole entry, looked up): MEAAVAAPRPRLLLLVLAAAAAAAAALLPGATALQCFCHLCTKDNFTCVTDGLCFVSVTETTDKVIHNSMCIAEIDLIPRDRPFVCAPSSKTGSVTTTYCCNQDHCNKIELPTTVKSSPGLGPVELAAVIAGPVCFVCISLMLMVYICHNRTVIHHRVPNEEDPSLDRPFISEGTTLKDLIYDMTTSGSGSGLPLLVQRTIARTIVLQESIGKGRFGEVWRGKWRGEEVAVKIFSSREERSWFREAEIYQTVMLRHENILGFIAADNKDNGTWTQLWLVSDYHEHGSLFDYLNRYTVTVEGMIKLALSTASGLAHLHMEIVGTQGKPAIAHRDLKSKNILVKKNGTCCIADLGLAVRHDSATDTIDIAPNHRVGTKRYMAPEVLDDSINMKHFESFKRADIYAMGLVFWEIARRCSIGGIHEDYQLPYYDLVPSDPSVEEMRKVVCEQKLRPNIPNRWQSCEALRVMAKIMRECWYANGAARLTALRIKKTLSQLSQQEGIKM

For `O=Cc1ccc(CC(=O)N2CCc3c([nH]c4ccccc34)C2)cc1`, the inhibition (as a rule, the drop in the measured response relative to a control, in per cent) at 10 µM in [1] was determined as 21%. The inhibition in data set [2] is 11.8%.

With `O=C(Cc1ccccc1)N1CCc2c([nH]c3ccc(Br)cc23)C1`, in [1], testing at 10 µM gave an inhibition of 47%.

Regarding `CC1c2[nH]c3ccc(O)cc3c2CCN1C(=O)Cc1ccccc1` (stereo unspecified), testing at 10 µM in [1] gave an inhibition of 8%. This molecule also had an inhibition in data set [2] of 11.2%.

In data set [1], `O=C(Cc1ccc(CBr)cc1)N1CCc2c([nH]c3ccccc23)C1` returned an inhibition at 10 µM of 26%. In data set [2], this molecule came in with an inhibition of 50.1%.

In data set [1], `CCC1c2[nH]c3ccccc3c2CCN1C(=O)Cc1ccccc1` (stereo unspecified) returned an inhibition at 10 µM of 24%. This molecule also yielded an inhibition in data set [2] of 52.1%.

`O=C(Cc1ccc(Cl)cc1)N1CCc2c([nH]c3ccccc23)C1`: the inhibition at 10 µM in data set [1] is 33%. In data set [2], this molecule gave an inhibition of 7.9%.

As to `O=C(Cc1cccc(O)c1)N1CCc2c([nH]c3ccccc23)C1`, the inhibition at 10 µM in data set [1] is 11%. In data set [2], this molecule came in with an inhibition of 29.1%.

Regarding `O=C(C(O)c1ccccc1)N1CCc2c([nH]c3ccccc23)C1` (stereo unspecified), testing at 10 µM in [1] gave an inhibition of 28%. Besides, the inhibition in [2] is 12.9%.

For the molecule `NC(=O)c1ccc(-c2nc(-c3ccccn3)c(-c3ccc4c(c3)OCO4)[nH]2)cc1` [SB-431542], the IC50 (in general, the concentration that inhibits the measured activity by half) in data set [3] was 0.5 µM.

In the case of `O=C(Cc1ccccc1O)N1CCc2c([nH]c3ccccc23)C1`, in [1], at 10 µM the inhibition was 33%. The same molecule displayed an inhibition in [2] of 19.7%.

Turning to `O=C(Cc1ccc(O)c(O)c1)N1CCc2c([nH]c3ccccc23)C1`, the inhibition at 10 µM in data set [1] came out at 26%. In [2], this molecule came in with an inhibition of 21%.

In [1], `O=C(Cc1ccc(O)cc1)N1CCc2c([nH]c3ccccc23)C1` had an inhibition at 10 µM of 39%. The molecule also yielded an inhibition in data set [2] of 64.2%.

In turn, `O=C(N1CCc2c([nH]c3ccccc23)C1)C(O)(c1ccccc1)c1ccccc1` came in with an inhibition at 10 µM in data set [1] of 0%. The inhibition in data set [2] is 12.3%.

As to `COc1cc2ncnc(Nc3ccc(F)c(Cl)c3)c2cc1OCCCN1CCOCC1` [GEFITINIB], the Activity entry in data set [4] is on record as “Toxic”. Also, the result in data set [5] was Active.

Molecule `Nc1ccc(CC(=O)N2CCc3c([nH]c4ccccc34)C2)cc1` yielded an inhibition at 10 µM in data set [1] of 8%. The inhibition in data set [2] is 18.1%.

In turn, `O=C(c1ccccn1)N1CCc2c([nH]c3ccccc23)C1` displayed an inhibition at 10 µM in data set [1] of 4%. Also, the inhibition in data set [2] stood at 1.1%.

`O=C(O)CC1c2[nH]c3ccccc3c2CCN1C(=O)Cc1ccccc1` (stereo unspecified) displayed an inhibition at 10 µM in data set [1] of 9%. The inhibition in data set [2] was found to be 4.1%.

Regarding `O=C(c1ccccc1)N1CCc2c([nH]c3ccccc23)C1`, the inhibition at 10 µM in data set [1] was found to be 7%. Moreover, the inhibition in data set [2] came to 9.5%.

For the molecule `O=C(Cc1ccccc1)N1CCc2c([nH]c3ccc(F)cc23)C1`, the half-inhibitory concentration (IC50) stood at 4.85 µM in data set [6], 6.19 µM in data set [7] and 7.09 µM in data set [8]. Testing at 10 µM in data set [1] gave an inhibition of 78%.

`O=C(CCc1ccccc1)N1CCc2c([nH]c3ccccc23)C1` yielded an inhibition at 10 µM in data set [1] of 48%. Besides, the inhibition in [2] was found to be 31.1%.

In turn, `O=C(Cc1ccc(F)cc1)N1CCc2c([nH]c3ccccc23)C1` came in with an inhibition at 10 µM in data set [1] of 21%. Besides, the inhibition in data set [2] worked out at 11.8%.

In data set [1], `CC(C)(C)OC(=O)NC(Cc1ccccc1)C(=O)N1CCc2c([nH]c3ccccc23)C1` (stereo unspecified) showed an inhibition at 10 µM of 0%. This molecule gave an inhibition in data set [2] of 44.3%.

`CCN(CC)c1ccc(CC(=O)N2CCc3c([nH]c4ccccc34)C2)cc1` came in with an inhibition at 10 µM in data set [1] of 18%. The molecule also returned an inhibition in data set [2] of 49%.

Turning to `COC(=O)CC1c2[nH]c3ccccc3c2CCN1C(=O)Cc1ccccc1` (stereo unspecified), the inhibition in data set [2] was 18.2%.

`NC(C(=O)N1CCc2c([nH]c3ccccc23)C1)c1ccccc1` (stereo unspecified): the inhibition at 10 µM in data set [1] amounted to 11%. In [2], this molecule displayed an inhibition of 10.9%.

In the case of `O=C(c1cccs1)N1CCc2c([nH]c3ccccc23)C1`, the inhibition at 10 µM in data set [1] is 9%. The same molecule had an inhibition in data set [2] of 2.2%.

`O=C(Cc1ccccc1)N1CCc2c([nH]c3ccccc23)C1c1ccccc1` (stereo unspecified) returned an inhibition at 10 µM in [1] of 10%. Also, the inhibition in data set [2] is 10.3%.

In [1], `CC(C)(C)OC(=O)NC(C(=O)N1CCc2c([nH]c3ccccc23)C1)c1ccccc1` (stereo unspecified) gave an inhibition at 10 µM of 31%. The inhibition in data set [2] was 58.8%.

Take `O=C(Cc1ccccc1)N1CCc2c([nH]c3ccccc23)C1`: the outcome in [9], in [11], in [12], in [15] and in data set [16] was Active. For the same molecule, the concentration for half-maximal inhibition (IC50) in data set [10] was less than 0.5 µM; in data set [3] it was less than 0.5 µM; in data set [13] it was 0.1 µM; in data set [14], 0.1 µM; in data set [6], 7.9 µM; in data set [7], 8.07 µM. The same molecule had a half-maximal inhibitory concentration (IC50) in [8] of 5.87 µM. For the same molecule, testing at 10 µM in [1] gave an inhibition of 59%. Also, the figures for the Activity entry in data set [17] and in data set [18] were “Dose-dependent effect” and “Toxic”, respectively. Moreover, the inhibition in [2] is 72.4%.
